Measured values gathered from unrelated publications.
Protocols differ between the studies behind these lines.
Target: Mitogen-activated protein kinase kinase kinase 14 (MAP3K14, Homo sapiens, UniProt Q99558)

SMILES	observed	technique	concentration	remaining binding [%]
CN(c1nccc(-c2cnn3ncccc23)n1)C1CC1	binding		1 µM	100
C=CC(=O)N1CCC(C(=O)NCC(=O)N2CCN(c3nc(-c4cnc(N)nc4C(F)F)nc(N4CCOCC4)n3)CC2)CC1	binding	competition with immobilised ligand	1 µM	89
CNCc1ccccc1-c1csc([C@@H](C)Nc2nc(C)nc3cc(OC)c(OC)cc23)c1	cell-free assay	competition with immobilised ligand	1 µM	93
COc1cnc(Nc2cccc(S(N)(=O)=O)c2)nc1N1CCN(c2ccccc2)CC1	binding	competition with immobilised ligand	1 µM	96
Cc1cnn2ncc(-c3ccnc(N(C)C)n3)c2c1	binding		1 µM	80
O=C(NCC1CCOCC1)c1n[nH]cc1NC(=O)c1c(F)cccc1F	binding	competition with immobilised ligand	1 µM	79
C[C@H]1CCN(c2nccc(-c3cnn4ncccc34)n2)C1	binding	competition with immobilised ligand	1 µM	82
O=C(c1ccc(Nc2nccc(-c3cc4ccccc4s3)n2)cc1)N1CCC(N2CCCC2)CC1	binding	competition with immobilised ligand	1 µM	59
CNC(=O)[C@@H]1CC[C@@H](n2c(-c3ccc4cnccc4c3)nc3ccc(C(=O)NCc4cccc(C(N)=O)c4)cc32)C1	binding	competition with immobilised ligand	1 µM	100
CN(c1ccnc(CNc2nc(Nc3ccc4c(c3)CC(=O)N4)ncc2C(F)(F)F)n1)S(C)(=O)=O	cell-free assay	competition with immobilised ligand	1 µM	65
FC(F)(F)Oc1cccc(-c2cnc3ccc(-c4ccncc4)nn23)c1	cell-free assay	competition with immobilised ligand	5 µM	37
O=C(NCc1ncc(C(F)(F)F)cc1Cl)c1ccc2c(c1)C1(CCS(=O)(=O)CC1)[C@@H](C1CC1)N2S(=O)(=O)c1ccc(F)cc1	cell-free assay	competition with immobilised ligand	1 µM	71
Nc1ncc2c(n1)-c1c([nH]c3ccc(C#CC4CC4)cc13)CCCC2	binding	competition with immobilised ligand	1 µM	73
CN(C)C(=O)Cn1cc(-c2nc(C3(c4ccc(-c5cnc(N)nc5)cc4)CC3)no2)cn1	cell-free assay	competition with immobilised ligand	1 µM	83
CN(CCCC(F)(F)F)c1nccc(-c2cnn3ncccc23)n1	binding	competition with immobilised ligand	1 µM	100
CCCCN(CCCC)C(=O)CN1C[C@H](c2cc(OC)c3c(c2)OCO3)[C@@H](C(=O)O)[C@@H]1CC(C)(C)CCC	cell-free assay	competition with immobilised ligand	1 µM	100
CN(C)c1ncc(F)c(-c2cnn3ncccc23)n1	binding	competition with immobilised ligand	1 µM	75
O=C(NCCCN1CCOCC1)c1ccc(Nc2ncc(Cl)c(-c3ccc(Cl)s3)n2)cc1	binding	competition with immobilised ligand	1 µM	49
c1ccc(N2CCN(Cc3nc4ccccc4[nH]3)CC2)nc1	binding	competition with immobilised ligand	1 µM	94
N[C@@H]1CCN(c2nccc(-c3cnn4ncccc34)n2)C1	binding		1 µM	91
